{
  "source": "paper PMC8710994",
  "about": "(Redox Biology, 2021)",
  "key": {"[1]": {"test_system": "APAP-induced acute liver injury", "test": "APAP-induced acute liver injury in mice", "assay_type": "in vivo, C57BL/6 male mice"}, "[2]": {"test": "MTT cytotoxicity assay, LO2", "assay_type": "cell-based, human", "settings": "human, LO2 cells"}, "[3]": {"test": "Stability by UV-Vis and 1H NMR over 7 days", "assay_type": "physicochemical", "settings": "4:1 acetonitrile/aqueous medium, seven days"}, "[4]": {"test_system": "LO2 cells", "test": "Cellular uptake in LO2 cells by ICP-MS", "assay_type": "in vitro ADME, human", "settings": "5 μM", "procedure,_shortened": "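LO2 cells were incubated with test compound at 5 μM for varying times. Iridium was then quantified by ICP-MS in whole cells and in separated nuclear and cytoplasmic fractions. Three independent experiments were run, shown as mean ± standard deviation; one-way ANOVA with Tukey's test.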"}, "[5]": {"test_system": "Nrf2", "test": "Nrf2 nuclear translocation in LO2 cells", "assay_type": "cell-based, human", "settings": "after 1 h"}, "[6]": {"test_system": "LO2 cells", "test": "ROS detection", "assay_type": "cell-based, human", "settings": "5 μM, 8 h", "procedure,_shortened": "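LO2 cells were treated with H2O2 (800 μM, 3 h) and test compound (5 μM, 8 h). Cells were labelled with 5 μM H2DCF-DA in serum-free DMEM at 37 °C for 30 min, washed, and imaged by confocal microscopy at excitation 488 nm, emission 525 nm.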"}, "[7]": {"biological_target": "T1, Keap1–Nrf2 interaction (Homo sapiens, UniProt Q14145)", "T1 sequence (Q14145 whole entry)": "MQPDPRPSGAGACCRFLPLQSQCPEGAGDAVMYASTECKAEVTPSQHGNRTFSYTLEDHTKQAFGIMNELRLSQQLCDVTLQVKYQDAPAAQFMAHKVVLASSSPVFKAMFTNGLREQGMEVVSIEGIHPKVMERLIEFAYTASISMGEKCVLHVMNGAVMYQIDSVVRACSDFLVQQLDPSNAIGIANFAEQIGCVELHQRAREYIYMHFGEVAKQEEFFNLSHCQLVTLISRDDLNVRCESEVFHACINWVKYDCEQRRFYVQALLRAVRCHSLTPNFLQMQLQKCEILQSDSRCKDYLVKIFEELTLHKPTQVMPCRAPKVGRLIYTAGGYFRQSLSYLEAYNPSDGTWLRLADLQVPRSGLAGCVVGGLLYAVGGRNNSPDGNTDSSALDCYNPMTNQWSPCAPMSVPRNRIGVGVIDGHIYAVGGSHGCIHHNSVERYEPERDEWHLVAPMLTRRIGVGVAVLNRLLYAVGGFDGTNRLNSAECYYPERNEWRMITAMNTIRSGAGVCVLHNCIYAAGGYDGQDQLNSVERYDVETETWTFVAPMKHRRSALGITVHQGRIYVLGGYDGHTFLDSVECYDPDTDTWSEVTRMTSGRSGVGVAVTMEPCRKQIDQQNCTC", "test": "Fluorescence polarization", "settings": "read-out: Keap1–Nrf2 binding inhibition IC50; FP assay"}, "[8]": {"biological_target": "T2, Keap1 (Homo sapiens, UniProt Q14145)", "T2 sequence (Q14145 whole entry)": "as above", "test": "Isothermal titration calorimetry with recombinant Keap1", "assay_type": "binding", "procedure,_shortened": "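Human His6-Keap1 was expressed in E. coli BL21(DE3) (1 mM IPTG, 37 °C, 4 h) and purified on a His column. Protein and test compound were dialysed into 20 mM Bis-Tris, 150 mM NaCl, 2 mM DTT. Compound (200 μM) was titrated into protein (20 μM) in 19 × 2 μL injections, 150 s apart, at 25 °C and 750 rpm. Control titrations were included; data were fitted with a composite model.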"}, "[9]": {"biological_target": "T3, Nrf2 (Homo sapiens, UniProt Q16236)", "T3 sequence (Q16236 1-605)": "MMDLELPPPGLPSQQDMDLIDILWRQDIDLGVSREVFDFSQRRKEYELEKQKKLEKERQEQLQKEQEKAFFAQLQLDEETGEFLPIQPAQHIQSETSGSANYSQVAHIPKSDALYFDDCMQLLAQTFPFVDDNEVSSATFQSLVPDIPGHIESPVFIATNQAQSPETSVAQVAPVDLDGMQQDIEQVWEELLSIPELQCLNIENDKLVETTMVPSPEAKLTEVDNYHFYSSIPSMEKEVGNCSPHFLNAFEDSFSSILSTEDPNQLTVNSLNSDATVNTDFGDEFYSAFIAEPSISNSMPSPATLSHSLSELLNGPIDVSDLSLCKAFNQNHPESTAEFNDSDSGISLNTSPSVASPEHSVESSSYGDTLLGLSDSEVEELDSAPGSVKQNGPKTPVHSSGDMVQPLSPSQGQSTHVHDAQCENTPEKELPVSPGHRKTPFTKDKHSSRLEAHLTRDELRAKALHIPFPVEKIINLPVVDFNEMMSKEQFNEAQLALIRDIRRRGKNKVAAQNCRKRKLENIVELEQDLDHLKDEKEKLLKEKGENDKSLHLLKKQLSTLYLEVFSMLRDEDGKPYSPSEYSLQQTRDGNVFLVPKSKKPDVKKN", "test": "Isothermal titration calorimetry with recombinant Nrf2", "assay_type": "binding", "settings": "200 μM of 1 titrated into Nrf2 (20 μM)"}, "[10]": {"test_system": "LO2 cells", "test": "Cytoprotection against APAP-induced cytotoxicity in LO2 cells", "assay_type": "cell-based, human"}, "[11]": {"biological_target": "T2, Keap1", "test": "Cellular thermal shift assay", "assay_type": "cell-based", "settings": "1 at 5.0 μM, LO2 cell lysates", "procedure,_shortened": "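LO2 lysate from 2 × 10^6 cells was diluted in PBS and split into equal aliquots. Aliquots were treated with test compound (5.0 μM) or DMSO for 30 min at room temperature, then heated individually across a temperature series. They were centrifuged, and supernatants were run on SDS-PAGE and immunoblotted for Keap1.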"}, "[12]": {"biological_target": "T1, Keap1–Nrf2 interaction", "test": "Co-immunoprecipitation of Keap1 and Nrf2 in LO2 cells", "assay_type": "cell-based", "settings": "5.0 μM, 8 h"}, "[13]": {"biological_target": "Keap1 and Nrf2 binding (Homo sapiens, UniProt Q14145)", "sequence (Q14145 whole entry)": "as the sequence (Q14145 whole entry) above", "test": "Competitive assay", "settings": "competitive inhibitor, double-reciprocal plot", "procedure,_shortened": "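Fluorescence polarisation kit assay. Diluted Keap1 ([…]) was combined with Nrf2 peptide (1 μM stock), BSA and test compound in kit buffer. The mix was incubated 0.5 h at ambient temperature and read at excitation 485 nm, emission 535 nm. For the competitive format, wells held […] Nrf2 with test compound at several concentrations.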"}, "[14]": {"test_system": "proteasome", "test": "Proteasome activity fluorometric assay kit", "assay_type": "cell-based, human", "settings": "5 μM, 8 h", "procedure,_shortened": "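LO2 cells were treated 8 h with test compound (5 μM). Proteasome activity was then measured with a commercial fluorometric kit, with MG132 as positive control.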"}, "[15]": {"test_system": "LO2 cells", "test": "MTT cytotoxicity assay, LO2", "assay_type": "cell-based, human", "settings": "read-out: cytotoxicity IC50; LO2, MTT, 48 h"}, "[16]": {"biological_target": "T3, Nrf2", "test": "Cellular thermal shift assay", "assay_type": "cell-based", "settings": "1 at 5.0 μM, LO2 cell lysates"}, "[17]": {"test_system": "mice", "test": "Toxicity evaluation and organ distribution in mice", "assay_type": "in vivo", "procedure,_shortened": "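Mice received test compound at 2.5 or 5.0 mg kg−1 i.p.; body and organ weights were recorded after 6 h. Organ index = organ wet weight/body weight × 100%; the figure legend reports indexes at 12 h, n = 5. About 100 mg tissue was ground in liquid nitrogen, nitric-acid digested, and analysed for iridium by ICP-MS. Organs were fixed 24 h, sectioned at 4 μm, and H&E stained.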"}, "[18]": {"test_system": "HO-1 and NQO1", "test": "HO-1 and NQO1 levels in LO2 cells by Western blotting", "assay_type": "cell-based, human"}, "[19]": {"test_system": "LO2 cells", "test": "Mitochondrial membrane potential by rhodamine 123 staining in LO2 cells", "assay_type": "cell-based, human", "settings": "5 μM, 8 h", "procedure,_shortened": "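LO2 cells were attached overnight, then treated 8 h with test compound (5 μM). CCCP (10 μM, 1 h) was the positive control. Cells were stained with rhodamine 123 (5 μg/mL, 30 min) for fluorescence microscopy. For quantitation, washed cells at 1.0 × 10^5 cells/mL were stained at 37 °C in the dark for 30 min and read by spectrofluorometer at excitation 505 nm, emission 534 nm.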"}, "[20]": {"test": "Pharmacokinetic profile in mouse plasma by ICP-MS", "assay_type": "in vivo", "settings": "mice", "procedure,_shortened": "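After an overnight fast, C57BL/6J mice received test compound at 5.0 mg kg−1 i.p. Blood was collected into EDTA-2Na at 0, 0.5, 1, 2, 6, 12, 24 and 48 h. Plasma iridium was quantified by ICP-MS, n = 4, shown as mean ± SD.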"}, "[21]": {"settings": "1 at 5.0 mg kg−1, 6 h after APAP challenge"}},
  "data": [
    {"molecule": "CC(=O)Nc1ccc(O)cc1", "note": "[APAP, Acetaminophen, reference compound]", "values": [
      {"measurement": "serum ALT, maximum level", "setting": "[1]; 12 h after APAP challenge", "value": 3334.98, "unit": "U/L"},
      {"measurement": "serum AST, maximum level", "setting": "[1]; 12 h after APAP challenge", "value": 2002.31, "unit": "U/L"},
      {"measurement": "serum ALT", "setting": "[1]; 48 h after APAP challenge", "value": 608.41, "unit": "U/L"},
      {"measurement": "serum AST", "setting": "[1]; 48 h after APAP challenge", "value": 488.20, "unit": "U/L"},
      {"measurement": "increase in serum ALT compared with the control group", "setting": "[1]; APAP 400 mg kg−1", "value": 188, "unit": "fold"},
      {"measurement": "increase in serum AST compared with the control group", "setting": "[1]; APAP 400 mg kg−1", "value": 216, "unit": "fold"},
      {"measurement": "percentage of necrotic liver areas", "setting": "[1]; APAP 400 mg kg−1 i.p. alone (model group)", "value": 21.01, "unit": "%"}
    ]},
    {"molecule": "Clc1cc(-c2ccccc2)nc2ccccc12", "note": "[Ligand 7, 4-chloro-2-phenylquinoline]", "values": [
      {"measurement": "IC50 at 48 h", "setting": "[2]", "value": "> 100", "unit": "µM"}
    ]},
    {"molecule": "Cc1ccc2ccc3ccc(C)nc3c2n1", "note": "[Ligand 8, 2,9-dimethyl-1,10-phenanthroline]", "values": [
      {"measurement": "IC50 at 48 h", "setting": "[2]", "value": "> 100", "unit": "µM"}
    ]},
    {"molecule": "[Ir (clpq)2 (2,9-dmphen)](PF6) [Complex 1]", "values": [
      {"measurement": "stability", "setting": "[3]", "value": "good stability"},
      {"measurement": "cellular permeability (iridium levels in nucleus and cytoplasm)", "setting": "[4]", "value": "good cellular permeability"},
      {"measurement": "Nrf2 accumulation in the nucleus", "setting": "[5]", "value": "induced Nrf2 accumulation in the nucleus"},
      {"measurement": "effect on ROS elevation", "setting": "[6]", "value": "no significant effect"},
      {"measurement": "IC50", "setting": "[7]", "value": 1.09, "unit": "µM"},
      {"measurement": "-TΔS (ITC)", "setting": "[8]; Keap1", "value": -1.64, "unit": "kcal/mol"},
      {"measurement": "stoichiometry N (ITC)", "setting": "[8]; Keap1", "value": "0.962 ± 0.026"},
      {"measurement": "ΔG (ITC)", "setting": "[8]; Keap1", "value": -8.39, "unit": "kcal/mol"},
      {"measurement": "ΔH (ITC)", "setting": "[8]; Keap1", "value": -6.75, "unit": "kcal/mol"},
      {"measurement": "Kd", "setting": "[8]; read-out: Kd (ITC), 200 μM of 1 titrated into Keap1 (20 μM), 25 °C", "value": "0.71 ± 0.79", "unit": "µM"},
      {"measurement": "binding to Nrf2 by ITC", "setting": "[9]", "value": "no binding was observed"},
      {"measurement": "cell viability of LO2 cells after treatment with APAP", "setting": "[10]", "value": "dose-dependent restoration of cell viability"},
      {"measurement": "shift of Keap1 melting curve", "setting": "[11]", "value": "ca. 6 °C"},
      {"measurement": "Nrf2 co-precipitated with Keap1", "setting": "[12]", "value": "reduction of Nrf2 co-precipitated with Keap1"},
      {"measurement": "Ki", "setting": "[13]", "value": 1.03, "unit": "µM"},
      {"measurement": "effect on proteasomal inhibition", "setting": "[14]", "value": "no significant effect"},
      {"measurement": "IC50", "setting": "[15]", "value": 48, "unit": "µM"},
      {"measurement": "shift of Nrf2 melting curve", "setting": "[16]", "value": "no significant shift"},
      {"measurement": "organ damage (organ morphology, organ index, H&E)", "setting": "[17]; 5.0 mg kg−1 i.p., 6, 12 and 24 h", "value": "did not cause organ damage"},
      {"measurement": "concentration in various organs (ICP-MS)", "setting": "[17]; i.p., 6 h", "value": "mainly concentrated in the liver and kidney"},
      {"measurement": "reductions of AST levels", "setting": "[1]; 1 (5 mg/kg), time intervals 6, 12, 24 and 48 h after APAP", "value": "32.29–53.62%"},
      {"measurement": "decrease of serum ALT", "setting": "[1]; [21]", "value": 23.5, "unit": "%"},
      {"measurement": "decrease of serum AST", "setting": "[1]; [21]", "value": 25.2, "unit": "%"},
      {"measurement": "percentage of necrotic liver areas", "setting": "[1]; APAP 400 mg kg−1 + 1 at 2.5 mg kg−1 i.p. once daily for five days", "value": 16.04, "unit": "%"},
      {"measurement": "percentage of necrotic liver areas", "setting": "[1]; APAP 400 mg kg−1 + 1 at 5.0 mg kg−1 i.p. once daily for five days", "value": 8.99, "unit": "%"},
      {"measurement": "Nrf2 levels in the nucleus (liver) in comparison to the APAP group", "setting": "[1]; mice, APAP + 1", "value": "significantly increased"},
      {"measurement": "protein expression of Keap1 (liver)", "setting": "[1]; mice, APAP + 1", "value": "remained basal"},
      {"measurement": "levels of HO-1 and NQO1", "setting": "[18]; 6 h treatment", "value": "increased"},
      {"measurement": "increase of HO-1 and NQO1 levels in Keap1 knockdown cells versus control cells", "setting": "[18]; Keap1 siRNA", "value": "less effective"},
      {"measurement": "increase of HO-1 and NQO1 levels after Nrf2 knockdown", "setting": "[18]; Nrf2 siRNA", "value": "muted"},
      {"measurement": "effect on mitochondrial dysfunction", "setting": "[19]", "value": "no significant effect"},
      {"measurement": "elimination half-life", "setting": "[20]; 5 mg kg−1 i.p.", "value": 12, "unit": "h"},
      {"measurement": "maximum mean peak area in plasma (Cmax)", "setting": "[20]; 5.0 mg kg−1 i.p.", "value": 13700, "unit": "ng/mL"},
      {"measurement": "Cmax", "setting": "[20]; read-out: maximum mean peak area in plasma (Cmax), 5.0 mg kg−1 i.p.", "value": 13.4, "unit": "µM"}
    ]}
  ]
}
